From ChEMBL document CHEMBL4350962, “Expanding the Chemical Space of Withaferin A by Incorporating Silicon To Improve Its Clinical Potential on Human Ovarian Carcinoma Cells” (J Med Chem, 2019)
Calls of active or inactive are those of the source. No cut-off for these calls is given here.

Key:
[1] = (§1) Antiproliferative activity against cisplatin-resistant human A2780/CP70 cells measured after 96 hrs by MTT assay; format: functional; conditions: A2780/CP70, 96 h
Summary of the method: (§2)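 Cells kept in DMEM or RPMI 1640 with 10% FBS and 5% penicillin-streptomycin at 37 °C, 5% CO2, seeded at 1 x 10⁴ cells/mL and left 24 h to adhere. Compounds or vehicle added over a concentration range for 96 h, then MTT 4 h; formazan dissolved in DMSO, absorbance read at 540 nm relative to control. IC50 given as mean ± SD of three independent experiments in duplicate.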

[2] = tested on: A2780; experiment: Cell cycle arrest in cisplatin-sensitive human A2780 cells assessed as accumulation at G0/G1 phase at 10 to 60 uM after 48 hrs by DAPI-staining based assay; format: functional
Summary of the method: (§3)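 A2780 cells seeded in T25 flasks, 24 h at 37 °C, then exposed 48 h to vehicle or compound at several concentrations. 1 x 10⁶ cells/mL spun at 400 g for 5 min, resuspended in lysis buffer with DAPI, 5 min at 37 °C, then stabilization buffer added. DNA content read by image cytometry to give sub-G1, G0/G1, S and G2 fractions; mean ± s.e. mean, n = 2.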

[3] = Selectivity index, ratio of IC50 for human ARPE19 cells to IC50 for cisplatin-sensitive human A2780 cells; format: toxicity; conditions: ARPE19 cells versus cisplatin-sensitive A2780 cells, read-out: Ratio IC50
[4] = Selectivity index, ratio of IC50 for human ARPE19 cells to IC50 for cisplatin-resistant human A2780/CP70 cells; format: toxicity; conditions: ARPE19 cells versus cisplatin-resistant A2780/CP70 cells, read-out: Ratio IC50
[5] = tested on: ARPE-19; experiment: Cytotoxicity against human ARPE19 cells measured after 96 hrs by MTT assay; format: cell-based; conditions: ARPE-19, 96 h; summary of the method: as §2
[6] = tested on: A2780; experiment: Antiproliferative activity against cisplatin-sensitive human A2780 cells measured after 96 hrs by MTT assay; format: functional, cell-based; conditions: for IC50: A2780, 96 h; summary of the method: as §2
[7] = tested on: A2780; experiment: Cell cycle arrest in cisplatin-sensitive human A2780 cells assessed as increase in accumulation at sub-G0/G1 phase at 10 to 60 uM after 48 hrs by DAPI-staining based assay; format: functional; summary of the method: as §3
[8] = tested on: A2780; experiment: Cell cycle arrest in cisplatin-sensitive human A2780 cells assessed as increase in DNA fragmentation after 48 hrs by DAPI-staining based assay; format: functional; summary of the method: as §3
[9] = tested on: A2780; experiment: Cell cycle arrest in cisplatin-sensitive human A2780 cells assessed as accumulation at G0/G1 phase at 5 to 10 uM after 48 hrs by DAPI-staining based assay; format: functional; summary of the method: as §3
[10] = tested on: A2780; experiment: Cell cycle arrest in cisplatin-sensitive human A2780 cells assessed as increase in accumulation at sub-G0/G1 phase at 5 to 10 uM after 48 hrs by DAPI-staining based assay; format: functional; summary of the method: as §3
[11] = organism: Homo sapiens; experiment: as §1; format: functional; summary of the method: as §2

IC50 [6] [µM] | SMILES | IC50 [1] [µM] | Activity [2] | selectivity ratio [3] | selectivity ratio [4] | IC50 [5] [µM] | Activity [7] | Activity [8] | Activity [9] | Activity [10] | Activity [11] | Activity [6]
0.017 | CC1=C(CO[Si](C)(C)C(C)(C)C)C(=O)O[C@@H]([C@@H](C)[C@H]2CC[C@H]3[C@@H]4C[C@H]5O[C@]56C(=O)C=CC(=O)[C@]6(C)[C@H]4CC[C@]23C)C1 | > 0.1 | inactive | 97.7 | 11.3 | 1.66 | Active | Dose-dependent effect |  |  |  | 
0.0475 | CC1=C(CO[Si](C)(C)C(C)(C)C)C(=O)O[C@@H]([C@@H](C)[C@H]2CC[C@H]3[C@@H]4C[C@H]5O[C@]56[C@@H](O)C=CC(=O)[C@]6(C)[C@H]4CC[C@]23C)C1 | > 0.1 |  | 0.3 | 0.1 | 0.0124 |  | Dose-dependent effect | inactive | Active |  | 
 | CCC[Si](CCC)(CCC)OCC1=C(C)C[C@H]([C@@H](C)[C@H]2CC[C@H]3[C@@H]4C[C@H]5O[C@]56[C@@H](O[Si](CCC)(CCC)CCC)C=CC(=O)[C@]6(C)[C@H]4CC[C@]23C)OC1=O |  |  |  |  |  |  |  |  |  | inactive | inactive
